In ChEMBL document CHEMBL1132597, “Corticotropin-releasing hormone receptor antagonists: framework design and synthesis guided by ligand conformational studies” (J Med Chem, 1999):

target: T1, Corticotropin-releasing factor receptor 1 (Rattus norvegicus, UniProt P35353); test: Binding affinity was determined against corticotropin releasing factor receptor 1; conditions: not given
T1 sequence (P35353 whole entry): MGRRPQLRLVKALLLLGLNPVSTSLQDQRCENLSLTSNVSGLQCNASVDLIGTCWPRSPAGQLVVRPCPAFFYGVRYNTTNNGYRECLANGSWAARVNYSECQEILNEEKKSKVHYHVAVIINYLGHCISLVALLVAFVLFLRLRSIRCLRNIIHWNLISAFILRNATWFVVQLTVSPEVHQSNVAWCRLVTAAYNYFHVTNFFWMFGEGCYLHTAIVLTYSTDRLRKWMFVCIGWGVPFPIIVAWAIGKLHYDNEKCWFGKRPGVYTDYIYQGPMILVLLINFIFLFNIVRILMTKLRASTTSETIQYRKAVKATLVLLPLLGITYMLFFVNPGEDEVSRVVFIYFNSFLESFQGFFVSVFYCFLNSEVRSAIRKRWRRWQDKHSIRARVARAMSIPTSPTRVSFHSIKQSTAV
Summary of the method: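 Rat CRH1 receptor-binding assay run in pH 7.2 buffer; affinity reported as Ki.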

Row | Structure (SMILES) | Ki
1 | CCN(c1nc(C)cc(Cl)n1)c1ccc(C(C)C)cc1I | Not reliable

same assay, conditions: read-out: Ki

Row | Structure (SMILES) | Ki [nM]
2 | Cc1cc(-c2ccccc2)c2ccn(-c3ccc(C(C)C)cc3Br)c2n1 | 36
3 | Cc1cc(-c2ccccc2)c2c(C#N)cn(-c3ccc(C(C)C)cc3Br)c2n1 | 34
4 | Cc1ccc2c(C#N)cn(-c3ccc(C(C)C)cc3Br)c2n1 | 1280
5 | Cc1cc(N2CCOCC2)c2c(C#N)cn(-c3ccc(C(C)C)cc3Br)c2n1 | 112
6 | Cc1cc(C)c2c(C#N)cn(-c3ccc(C(C)C)cc3Br)c2n1 | 363
7 | Cc1cc(Cl)nc2c1ccn2-c1ccc(C(C)C)cc1Br | 79
8 | Cc1cc(=O)[nH]c2c1c(C#N)cn2-c1ccc(C(C)C)cc1Br | > 10000
9 | CCN(c1nc(C)nc(N2CCOCC2)n1)c1c(Br)cc(OC)cc1OC | 43
10 | Cc1ccc2c(C#N)cn(-c3ccc(C(C)C)cc3Br)c2[n+]1[O-] | > 10000
11 | Cc1cc(N2CCOCC2)c2ccn(-c3ccc(C(C)C)cc3Br)c2n1 | 28
12 | COc1cc(Br)c(-n2ccc3c(C)cc(C)nc32)c(OC)c1 | 1
13 | Cc1ccnc2c1c(C#N)cn2-c1ccc(C(C)C)cc1Br | > 10000
14 | CCN(c1nc(C)cc(N2CCOCC2)n1)c1ccc(C(C)C)cc1Br | 22
15 | Cc1cc(Cl)nc2c1c(C#N)cn2-c1ccc(C(C)C)cc1Br | 446
16 | Cc1cc(C)nc(Nc2ccc(C(C)C)cc2Br)n1 | > 10000
17 | CCN(c1cc(C)nc(C)n1)c1ccc(C(C)C)cc1Br | > 1000
18 | Cc1ccnc2c1ccn2-c1ccc(C(C)C)cc1Br | > 10000
19 | Cc1ccc2ccn(-c3ccc(C(C)C)cc3Br)c2n1 | 222
20 | Cc1cc(C)nc(N(C)c2ccc(C(C)C)cc2I)n1 | 48
21 | Cc1cc(C)c2c(C(=O)O)cn(-c3ccc(C(C)C)cc3Br)c2n1 | > 10000
22 | Cc1cc(C)c2c(C(N)=O)cn(-c3ccc(C(C)C)cc3Br)c2n1 | > 10000
23 | Cc1cc(C)c2ccn(-c3ccc(C(C)C)cc3Br)c2n1 | 47
24 | Cc1cc(Cl)c2c(C#N)cn(-c3ccc(C(C)C)cc3Br)c2n1 | 722
25 | CCN(c1nc(C)cc(C)n1)c1c(Br)cc(OC)cc1OC | 5
26 | Cc1cc(Cl)c2ccn(-c3ccc(C(C)C)cc3Br)c2n1 | 67
27 | Cc1cc(-c2ccccc2)nc2c1c(C#N)cn2-c1ccc(C(C)C)cc1Br | > 100000
28 | Cc1cc(-c2ccccc2)nc2c1ccn2-c1ccc(C(C)C)cc1Br | > 10000
29 | COc1cc(Br)c(-n2cc(C#N)c3c(C)cc(C)nc32)c(OC)c1 | 29
